Where “and” joins values, the source holds several entries; their conditions need not be identical. Equal values may be shown once. Read-outs that look alike come from different tables or passages of the source.
Experiments:
Human VEGFR-2 = Human VEGFR-2 (Homo sapiens, UniProt P35968); experiment: In vitro VEGFR-2 assay; type: biochemical
primary rat hepatocytes = experiment: In vitro cytotoxicity against normal hepatic cells; type: cell-based; conditions: HepG-2 vs primary rat hepatocytes
HepG-2 = experiment: MTT anti-proliferative assay, HepG-2; type: cell-based, human
MCF-7 = experiment: cells; type: cell-based, human
BAX = experiment: Western blot, BAX expression in HepG-2; type: cell-based, human
How it was run: (§1)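 HepG-2 cells exposed 24 h to test compound at 2.3 μM, then probed by western blot for BAX, Bcl-2, active caspase-9 and active caspase-3. Each band is normalized to β-actin and expressed relative to control, and the BAX/Bcl-2 ratio is also tabulated. Values are mean ± SEM of three independent experiments, with significance flagged at p < 0.05, 0.01 and 0.001.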

caspase-3 = experiment: Western blot, active caspase-3 in HepG-2; type: cell-based, human
How it was run: as §1

HepG-2 cells = experiment: Cell cycle analysis; type: cell-based, human; conditions: HepG-2, 17b 2.3 μM
BAX/Bcl-2 ratio = experiment: Western blot, BAX/Bcl-2 ratio in HepG-2; type: cell-based, human; conditions: HepG-2 treated 24 h, 2.3 μM; control 1.00; mean ± SEM
How it was run: as §1

Bcl-2 = experiment: Western blot, Bcl-2 expression in HepG-2; type: cell-based, human
How it was run: as §1

caspase-9 = experiment: Western blot, active caspase-9 in HepG-2; type: cell-based, human
How it was run: as §1

[1] = HepG-2 treated 24 h, 2.3 μM, control 1.00, mean ± SEM

Chain of Human VEGFR-2 (P35968 20-1356): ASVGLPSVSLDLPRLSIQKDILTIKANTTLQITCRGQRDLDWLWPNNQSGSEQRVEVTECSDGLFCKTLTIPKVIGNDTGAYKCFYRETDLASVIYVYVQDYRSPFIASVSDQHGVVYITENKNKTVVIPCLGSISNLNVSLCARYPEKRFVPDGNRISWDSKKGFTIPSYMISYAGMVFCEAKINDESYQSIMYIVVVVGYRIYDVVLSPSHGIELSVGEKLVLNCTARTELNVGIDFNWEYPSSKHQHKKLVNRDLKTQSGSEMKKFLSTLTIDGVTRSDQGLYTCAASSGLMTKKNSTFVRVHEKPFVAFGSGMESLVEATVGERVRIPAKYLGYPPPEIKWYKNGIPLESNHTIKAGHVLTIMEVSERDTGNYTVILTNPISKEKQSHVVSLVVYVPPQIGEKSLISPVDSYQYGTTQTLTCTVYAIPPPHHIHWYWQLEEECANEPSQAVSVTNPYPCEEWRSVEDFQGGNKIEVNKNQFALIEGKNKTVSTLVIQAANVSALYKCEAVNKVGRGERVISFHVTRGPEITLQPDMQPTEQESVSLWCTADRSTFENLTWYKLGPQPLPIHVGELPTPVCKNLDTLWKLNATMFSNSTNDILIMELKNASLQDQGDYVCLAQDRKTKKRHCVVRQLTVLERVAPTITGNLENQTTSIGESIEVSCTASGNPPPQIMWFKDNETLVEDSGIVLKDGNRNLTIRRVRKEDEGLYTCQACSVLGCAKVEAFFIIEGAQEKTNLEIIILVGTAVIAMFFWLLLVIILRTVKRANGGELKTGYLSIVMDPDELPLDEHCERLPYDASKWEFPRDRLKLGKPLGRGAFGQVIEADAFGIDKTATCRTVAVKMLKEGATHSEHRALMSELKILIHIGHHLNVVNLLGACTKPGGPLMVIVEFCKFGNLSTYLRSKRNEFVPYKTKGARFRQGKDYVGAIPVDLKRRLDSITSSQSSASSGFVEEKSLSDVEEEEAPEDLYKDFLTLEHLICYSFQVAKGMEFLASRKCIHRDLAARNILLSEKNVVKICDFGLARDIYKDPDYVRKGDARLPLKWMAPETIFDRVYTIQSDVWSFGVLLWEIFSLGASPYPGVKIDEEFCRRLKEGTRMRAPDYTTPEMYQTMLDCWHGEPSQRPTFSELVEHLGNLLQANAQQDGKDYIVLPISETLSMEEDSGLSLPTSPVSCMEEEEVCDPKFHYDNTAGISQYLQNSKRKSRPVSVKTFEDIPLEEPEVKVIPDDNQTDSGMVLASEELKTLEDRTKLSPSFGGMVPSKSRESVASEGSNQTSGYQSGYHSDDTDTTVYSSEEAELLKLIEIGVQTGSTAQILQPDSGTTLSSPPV

`Cc1nc2ccccc2nc1SCC(=O)Nc1ccc(C(=O)NNC(=O)c2ccccc2O)cc1` [Compound 16, N-(4-(2-(2-Hydroxybenzoyl)hydrazine-1-carbonyl)phenyl)-2-((3-methylquinoxalin-2-yl)thio)acetamide] showed an IC50 (Human VEGFR-2) of 18.5 ± 0.8 nM.
In the case of `Cc1nc2ccccc2nc1SCC(=O)Nc1ccc(C(=O)Nc2ccc([N+](=O)[O-])cc2O)cc1` [Compound 15d, N-(2-Hydroxy-4-nitrophenyl)-4-(2-((3-methylquinoxalin-2-yl)thio)acetamido)benzamide], the IC50 (Human VEGFR-2) is reported as 31.5 ± 1.3 nM.
For `CNC(=O)c1cc(Oc2ccc(NC(=O)Nc3ccc(Cl)c(C(F)(F)F)c3)cc2)ccn1` [Sorafenib, sorafenib, reference compound], the “cytotoxic activity against cancer HepG-2 cell line more than against normal hepatic cells” value (primary rat hepatocytes) was 11 fold.
`Cc1nc2ccccc2n(CC(=O)Nc2ccc(C(=O)NNC(=O)c3ccccc3O)cc2)c1=O` [Compound 18, N-(4-(2-(2-Hydroxybenzoyl)hydrazine-1-carbonyl)phenyl)-2-(3-methyl-2-oxoquinoxalin-1(2H)-yl)acetamide] was tested, and the IC50 (Human VEGFR-2) was 11.2 ± 0.2 nM.
Work on `Cc1nc2ccccc2nc1SCC(=O)Nc1ccc(C(=O)Nc2ccc(O)cc2)cc1` [Compound 15c, N-(4-Hydroxyphenyl)-4-(2-((3-methylquinoxalin-2-yl)thio)acetamido)benzamide] yielded an IC50 (Human VEGFR-2) of 27.8 ± 1.2 nM.
`Cc1nc2ccccc2n(CC(=O)Nc2ccc(C(=O)Nc3ccc([N+](=O)[O-])cc3O)cc2)c1=O` [Compound 17d, N-(2-Hydroxy-4-nitrophenyl)-4-(2-(3-methyl-2-oxoquinoxalin-1(2H)-yl)acetamido)benzamide] showed an IC50 (Human VEGFR-2) of 11.2 ± 0.3 nM, an IC50 (HepG-2; Homo sapiens, HepG2, read-out: HepG-2 (IC50, μM)) of 22.4 ± 1.3 µM and an IC50 (MCF-7; Homo sapiens, MCF7, read-out: MCF-7 (IC50, μM)) of 35.2 ± 1.6 µM.
`Cc1nc2ccccc2nc1SCC(=O)Nc1ccc(C(=O)Nc2cccc(Cl)c2)cc1` [Compound 15b, N-(3-Chlorophenyl)-4-(2-((3-methylquinoxalin-2-yl)thio)acetamido)benzamide] was tested, and the IC50 (Human VEGFR-2) was 3.4 ± 0.2 nM.
With `Cc1nc2ccccc2n(CC(=O)Nc2ccc(C(=O)Nc3ccc(O)cc3)cc2)c1=O` [Compound 17c, N-(4-Hydroxyphenyl)-4-(2-(3-methyl-2-oxoquinoxalin-1(2H)-yl)acetamido)benzamide] the IC50 (Human VEGFR-2) was 13.9 ± 0.5 nM.
Molecule `CCCCNC(=O)c1ccc(NC(=O)CSc2nc3ccccc3nc2C)cc1` [Compound 15a, N-Butyl-4-(2-((3-methylquinoxalin-2-yl)thio)acetamido)benzamide] has an IC50 (Human VEGFR-2) of 23.1 ± 0.8 nM.
For `CCCCNC(=O)c1ccc(NC(=O)Cn2c(=O)c(C)nc3ccccc32)cc1` [Compound 17a, N-Butyl-4-(2-(3-methyl-2-oxoquinoxalin-1(2H)-yl)acetamido)benzamide], the IC50 (Human VEGFR-2) was 11.2 ± 0.4 nM.
With `Cc1nc2ccccc2n(CC(=O)Nc2ccc(C(=O)Nc3cccc(Cl)c3)cc2)c1=O` [Compound 17b, N-(3-Chlorophenyl)-4-(2-(3-methyl-2-oxoquinoxalin-1(2H)-yl)acetamido)benzamide] the “boost of BAX level” value (BAX; HepG-2, 2.3 μM) was “approximately 4 fold”, the “Protein expression (normalized to β-actin) BAX” value (BAX; [1]) was 4.21 ± 0.60 and the “increase of caspase-3 level compared to control cells” value (caspase-3; HepG-2, 2.3 μM) was 1.8 fold. The “Protein expression (normalized to β-actin) Caspases-3” value (caspase-3; [1]) was 1.85 ± 0.26, the “Cell cycle analysis (%) % G1” value (HepG-2 cells) was 40.03 ± 2.82 % and the “Cell cycle analysis (%) % G2/M” value (HepG-2 cells) was 30.38% and 30.38 ± 2.93 %. For the same molecule, the “Cell cycle analysis (%) % S” value (HepG-2 cells) was 28.31 ± 1.01%, the “Cell cycle analysis (%) % Sub-G1” value (HepG-2 cells) was 1.27 ± 0.17% and the “Protein expression (normalized to β-actin) BAX/Bcl-2 ratio” value (BAX/Bcl-2 ratio) was 9.30 ± 2.66. The IC50 (HepG-2; read-out: HepG-2 (IC50), MTT, mean ± S.D. of three experiments) was 2.3 ± 0.2 µM, the “cytotoxic activity against cancer HepG-2 cell line more than against normal hepatic cells” value (primary rat hepatocytes) was 10 fold and the “downregulation of Bcl-2 level” value (Bcl-2; HepG-2, 2.3 μM) was “around 3 fold”. For the same molecule, the “Protein expression (normalized to β-actin) Bcl-2” value (Bcl-2; [1]) was 0.32 ± 0.04, the IC50 (MCF-7; read-out: MCF-7 (IC50), MTT, mean ± S.D. of three experiments) was 2.8 ± 0.2 µM and the “increase of caspase-9 level compared to control cells” value (caspase-9; HepG-2, 2.3 μM) was 1.74 fold. For the same molecule, the “Protein expression (normalized to β-actin) Caspases-9” value (caspase-9; [1]) was 1.74 ± 0.20.
